Measured values reported in ChEMBL document CHEMBL1125098, “Lipophilic 1,3-xylyl-21-crown-6 macrocyclic polyether 2-carboxylic acids as biological mimics of the ionophore antibiotics” (1990).
In brackets after ≈: the same amount, converted by molar mass.

How the values were obtained:
[1] = Antibacterial activity against Streptococcus equi 02I001; format: functional
Procedure, shortened: (§1)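 Agar dilution MIC on BHI agar: overnight BHI broth cultures (37 °C) diluted 100-fold, ~10000–20000 cells spotted by multiple inoculator; twelve 2-fold dilutions starting at 200 μg/mL; plates read after 18 h at 37 °C, single colonies disregarded. Compounds tested as macrocyclic carboxylate salts.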

[2] = Antibacterial activity Streptococcus zooepidemicus 02H001; format: functional, Streptococcus equi subsp. zooepidemicus; details: Streptococcus equi; procedure, shortened: as §1
Bos taurus [3] = species: Bos taurus; assay: In vitro rumen propionic acid test procedure, 50 ug/mL; format: functional
Procedure, shortened: (§2)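 Filtered rumen fluid (10 mL) with 400 mg substrate (68% corn starch, 17% cellulose, 15% extracted soybean meal) and pH 6.8 buffer, compound at 50 or 20 μg/mL; N2-gassed, shaken at 39 °C ~6 h, triplicate. Stopped with metaphosphoric acid, then GLC peak heights of acetic/propionic/butyric acids; response expressed relative to monensin at 10 μg/mL versus untreated controls.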

Bos taurus [4] = species: Bos taurus; assay: In vitro rumen propionic acid test procedure, 20 ug/mL; format: functional; procedure, shortened: as §2
Staphylococcus aureus = assay: Antibacterial activity against Staphylococcus aureus 01A005; format: functional; procedure, shortened: as §1
Clostridium perfringens = assay: Antibacterial activity was determined against Clostridium perfringens 10A002; format: functional
Procedure, shortened: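 Agar dilution MIC on BHI agar, twelve 2-fold dilutions of drug starting at 200 μg/mL. Overnight BHI broth cultures (37 °C) diluted 100-fold; about 10000–20000 cells spotted per point by multiple inoculator. Plates read after 18 h at 37 °C, single colonies disregarded. Incubated anaerobically under 80% N₂, 10% CO₂, 10% H₂ in an anaerobic chamber.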

Structure (SMILES)	MIC [1] [mg/L]	MIC [2] [mg/L]	Stimulation (Bos taurus [3]) [%]	Stimulation (Bos taurus [4]) [%]	MIC (Staphylococcus aureus) [mg/L]	MIC (Clostridium perfringens) [mg/L]
COc1cc2c(C(=O)O)c(c1)COCCOCCOc1c(C)cc(C(C)(C)CC(C)(C)C)cc1OCCOCCOC2	25 (≈ 42.5 µM)	25 (≈ 42.5 µM)	0.42	0.04	50 (≈ 84.9 µM)	
CC(C)(C)c1ccc(OCC2COc3ccccc3OCCOCCOCCOCc3cc(C(C)(C)C)cc(c3C(=O)O)CO2)cc1 (configuration not stated)	1.56 (≈ 2.4 µM)	3.12 (≈ 4.79 µM)	1.06	0.6	1.56 (≈ 2.4 µM)	1.56 (≈ 2.4 µM)
COCc1cc(C(C)(C)CC(C)(C)C)cc2c1OCCOCCOCc1cc(C(C)(C)C)cc(c1C(=O)O)COCCOCCO2	12.5 (≈ 19.4 µM)	25 (≈ 38.8 µM)	0.64	0.2	12.5 (≈ 19.4 µM)	25 (≈ 38.8 µM)
CC(C)(C)CC(C)(C)c1cc(Cc2ccccc2)c2c(c1)OCCOCCOCc1cc(C(C)(C)C)cc(c1C(=O)O)COCCOCCO2	3.12 (≈ 4.52 µM)	3.12 (≈ 4.52 µM)	0.76	0.44	3.12 (≈ 4.52 µM)	1.56 (≈ 2.26 µM)
CC(C)(C)CC(C)(C)c1ccc2c(c1)OCCOCCOCc1cccc(c1C(=O)O)COCCOCCO2	25 (≈ 45.9 µM)	25 (≈ 45.9 µM)	1.02	0.4	25 (≈ 45.9 µM)	25 (≈ 45.9 µM)
CC(C)(C)c1cc2c(C(=O)O)c(c1)COC(COc1ccccc1)COc1ccccc1OCCOCCOCCOC2 (configuration not stated)	25 (≈ 42 µM)	50 (≈ 84.1 µM)		0	25 (≈ 42 µM)	25 (≈ 42 µM)
Cc1cc(C(C)(C)CC(C)(C)C)cc2c1OCCOCCOCc1cccc(c1C(=O)O)COCCOCCO2	12.5 (≈ 22.4 µM)	50 (≈ 89.5 µM)	0.87	0.33	25 (≈ 44.7 µM)	
CC(C)c1cc(C(C)(C)CC(C)(C)C)cc2c1OCCOCCOCc1cc(C(C)(C)C)cc(c1C(=O)O)COCCOCCO2	0.78 (≈ 1.21 µM)	0.78 (≈ 1.21 µM)	0.7	0.43	0.78 (≈ 1.21 µM)	< 0.39
CC(C)(C)CC(C)(C)c1cc(CCc2ccccc2)c2c(c1)OCCOCCOCc1cc(C(C)(C)C)cc(c1C(=O)O)COCCOCCO2	1.56 (≈ 2.21 µM)	1.56 (≈ 2.21 µM)	1.09	0.32	6.25 (≈ 8.87 µM)	1.56 (≈ 2.21 µM)
CCCCCCCCCCCc1ccc2c(c1)OCCOCCOCc1cccc(c1C(=O)O)COCCOCCO2	1.56 (≈ 2.66 µM)	1.56 (≈ 2.66 µM)	0.82	0.46	1.56 (≈ 2.66 µM)	3.12 (≈ 5.32 µM)
Cc1cc(C(C)(C)CC(C)(C)C)cc2c1OCCOCCOCc1cc(C(C)(C)C)cc(c1C(=O)O)COCCOCCO2	3.12 (≈ 5.07 µM)	6.25 (≈ 10.2 µM)	1.02	0.5	6.25 (≈ 10.2 µM)	3.12 (≈ 5.07 µM)
CC(C)(C)CC(C)(C)c1ccc2c(c1)OCCOCCOCc1cc(C(C)(C)C)cc(c1C(=O)O)COCCOCCO2	6.25 (≈ 10.4 µM)	6.25 (≈ 10.4 µM)	0.97	0.64	12.5 (≈ 20.8 µM)	6.25 (≈ 10.4 µM)
CC(C)(C)CC(C)(C)c1ccc2c(c1)OCCOCCOCCOCc1cc(C(C)(C)C)cc(c1C(=O)O)COCCOCCOCCO2	12.5 (≈ 18.1 µM)	25 (≈ 36.3 µM)	0.52	0.4	50 (≈ 72.6 µM)	25 (≈ 36.3 µM)
O=C(O)c1c2cccc1COCCOCCOCCOCCOCCOC2	> 200	> 200	0	0	> 200	> 200
O=C(O)c1c2cccc1COCCOCCOc1ccccc1OCCOCCOC2	> 200	> 200	0.2		> 200	> 200
Cc1cc(C(C)(C)CC(C)(C)C)cc2c1OCCOCCOCc1cc(Br)cc(c1C(=O)O)COCCOCCO2	6.25 (≈ 9.8 µM)	12.5 (≈ 19.6 µM)	0.53	0.06	12.5 (≈ 19.6 µM)	
Cc1cc(C(C)(C)CC(C)(C)C)cc2c1OCCOCCOCCOCc1cc(C(C)(C)C)cc(c1C(=O)O)COCCOCCOCCO2	3.12 (≈ 4.44 µM)	6.25 (≈ 8.89 µM)	0.41	0.11	12.5 (≈ 17.8 µM)	12.5 (≈ 17.8 µM)
